Experimental data pooled from the literature.
Serine protease HTRA1 S328A: Serine protease HTRA1 (Homo sapiens, UniProt Q92743, S328A)
TMEM97: Sigma intracellular receptor 2 (TMEM97, Homo sapiens, UniProt Q5BJF2)
tspO: tspO (Cereibacter sphaeroides, UniProt Q9RFC8)

For `CC(C)C[C@H](NC(=O)[C@H](CC(=O)O)NC(=O)[C@H](CC(=O)O)NC(=O)[C@H](CC(=O)O)NC(=O)[C@@H](NC(=O)[C@H](Cc1c[nH]c2ccccc12)NC(=O)[C@@H](N)CCC(=O)O)[C@@H](C)O)C(=O)N[C@@H](CO)C(=O)N[C@H](C(=O)N[C@@H](CC(=O)O)C(=O)N[C@@H](C)C(=O)O)C(C)C`, the Kd was 25.6 µM (Serine protease HTRA1 S328A; binding, ITC; pH 8).
`CC(C)(C)[C@]1(O)CCN2C[C@@H]3c4ccccc4CCc4cccc(c43)[C@H]2C1` gave a Ki of 4.79 µM (TMEM97; ligand displacement, radioligand).
With `NC[C@@H]1[C@H]2CN3C(=O)c4cccn4[C@@H]4NC(N)=N[C@@]43[C@@H]2[C@]2(N=C(N)N[C@H]2O)[C@H]1Cl` (single isomer, unassigned) the IC50 was 2.8 µM (Proteasome subunit beta type-8, chymotrypsin-like site (PSMB8, Homo sapiens, UniProt P28062); enzyme activity, inhibitor).
For `Cc1c(-c2ccccc2)no[n+]1[O-]`, the IC50 was over 50 µM (Thioredoxin glutathione reductase (Schistosoma mansoni, UniProt Q962Y6); enzyme activity, inhibitor).
For `CN(CCCN1c2ccccc2CCc2ccccc21)CC(=O)c1ccc(Cl)cc1`, the Ki was 2.01 µM (TMEM97; ligand displacement, radioligand).
`COc1cc(Nc2ncc(F)c(Nc3ccc4c(n3)NC(=O)C(C)(C)O4)n2)cc(OC)c1OC` has an IC50 of 0.158 µM (UDP-glucuronosyltransferase 1A1 (UGT1A1, Homo sapiens, UniProt P22309); enzyme activity, inhibitor).
The Kd of `O=c1c(O)c(-c2ccc(O)c(O)c2)oc2cc(O)ccc12` is reported as 0.94 µM (Ribosomal protein S6 kinase beta-1 (RPS6KB1, Homo sapiens, UniProt P23443); cell-free assay, competition with immobilised ligand).
For `CC(C)C[C@H](NC(=O)[C@H](Cc1ccccc1)NC(=O)c1cnccn1)B(O)O`, the IC50 was over 33 µM (Serine protease HTRA2, mitochondrial (HTRA2, Homo sapiens, UniProt O43464); enzyme activity, inhibitor).
For `CC[C@H](C)[C@H](NC(=O)[C@H](Cc1c[nH]c2ccccc12)NC(=O)[C@H](C)NC(=O)[C@H](C)NC(=O)[C@H](Cc1ccc(O)cc1)NC(=O)[C@@H](N)CO)C(=O)N[C@@H](CC(=O)O)C(=O)N[C@H](C(=O)N[C@@H](CCC(=O)O)C(=O)N[C@@H](CC(=O)O)C(=O)N[C@@H](CC(C)C)C(=O)O)C(C)C`, the Kd was 34 µM (Serine protease HTRA1 S328A; binding, ITC; pH 8).
For `C=CC1=C(C)/C(=C/c2[nH]c(Cc3[nH]c(/C=C4\NC(=O)C(C)=C4C=C)c(C)c3CCC(=O)O)c(CCC(=O)O)c2C)NC1=O`, the Kd was 4.7 µM (tspO; binding, fluorescence).
`O=C1Nc2ccccc2/C1=C/c1cn(-c2nc(Cl)nc(N3CCOCC3)n2)c2ccccc12` has an IC50 of 2 µM (Prostaglandin G/H synthase 2 (PTGS2, Homo sapiens, UniProt P35354); enzyme activity, inhibitor).
`CC[C@H](C)[C@H](NC(=O)[C@H](Cc1c[nH]c2ccccc12)NC(=O)[C@H](C)NC(=O)[C@H](C)NC(=O)[C@H](Cc1ccc(O)cc1)NC(=O)[C@@H](N)CO)C(=O)N[C@@H](CC(=O)O)C(=O)N[C@H](C(=O)N[C@@H](CCC(=O)O)C(=O)N[C@@H](CO)C(=O)N[C@@H](CC(C)C)C(=O)O)C(C)C` gave a Kd of 43.3 µM (Serine protease HTRA1 S328A; binding, ITC; pH 8).
For `OCCN1CCN(CCCN2c3ccccc3C=Cc3ccccc32)CC1`, the Ki was 0.126 µM (TMEM97; ligand displacement, radioligand).
`CCC(C)N(C)C(=O)c1cc2ccccc2c(-c2ccccc2Cl)n1` (stereo not drawn) has a Kd of 10 µM (tspO; binding, fluorescence).
For `Cc1c2ccncc2c(C)c2c1[nH]c1ccccc12`, the Ki was over 10 µM (TMEM97; ligand displacement, radioligand).
`CC[C@@H]1SC2(CCN(C)CC2)NC1=O` has an EC50 of 0.0328 µM (Muscarinic acetylcholine receptor M3 (CHRM3, Homo sapiens, UniProt P20309); calcium signal, agonist).
For `Cc1cccc(CN2CCN(C(c3ccccc3)c3ccc(Cl)cc3)CC2)c1` (stereo not drawn), the Ki was over 10 µM (TMEM97; ligand displacement, radioligand).
`CC[C@H](C)[C@H](NC(=O)[C@H](C)NC(=O)[C@H](CCCNC(=N)N)NC(=O)[C@H](CC(C)C)NC(=O)[C@@H](N)Cc1ccccc1)C(=O)N[C@@H](CCCNC(=N)N)C(=O)N1CCC[C@H]1C(=O)N[C@@H](CCCCN)C(=O)O` has an IC50 of 0.74 µM (B1 bradykinin receptor (Rattus norvegicus, UniProt P97583); ligand displacement, radioligand; cell membranes).
